HSV replic up: enhancers of HSV replication in host cells, fold increase, host cell viability; AID 1956, 2009; maximum fold increase; actives 0.005% (n = 220,000); HSV replication augmentation in cells; in the data active = maximum fold increase above about 1.5; inconclusive = no clear call, values can overlap the other calls; tested in PC3 cells
TNF death inh: inhibitors of TNF-alpha triggered necroptosis, primary screen, cell-based, Jurkat FADD-/-, single concentration; Jurkat FADD-/- TNF necroptosis rescue, ATP luminescence, 24 h; 0 = TNF only, 100 = no-TNF cells; activation (protection from cell death), % at 10 µM; actives 0.068% (n = 220,000); AID 463075, 2010;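 active = activation, meaning protection from cell death, of at least 50% relative to plate controls; inactive = activation below 50%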;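 also: necroptosis triggered by 40 ng/mL TNF-alpha added together with compound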
Furin inhibitor: human furin inhibitors, primary screen, biochemical, fluorescence intensity. P09958. purified furin, fluorogenic substrate cleavage. inhibition, % at 20 µM or 30 µM. actives 0.061% (n = 220,000); in the data active = inhibition above about 25%
Target sequence (P09958 108-714 limits assumed): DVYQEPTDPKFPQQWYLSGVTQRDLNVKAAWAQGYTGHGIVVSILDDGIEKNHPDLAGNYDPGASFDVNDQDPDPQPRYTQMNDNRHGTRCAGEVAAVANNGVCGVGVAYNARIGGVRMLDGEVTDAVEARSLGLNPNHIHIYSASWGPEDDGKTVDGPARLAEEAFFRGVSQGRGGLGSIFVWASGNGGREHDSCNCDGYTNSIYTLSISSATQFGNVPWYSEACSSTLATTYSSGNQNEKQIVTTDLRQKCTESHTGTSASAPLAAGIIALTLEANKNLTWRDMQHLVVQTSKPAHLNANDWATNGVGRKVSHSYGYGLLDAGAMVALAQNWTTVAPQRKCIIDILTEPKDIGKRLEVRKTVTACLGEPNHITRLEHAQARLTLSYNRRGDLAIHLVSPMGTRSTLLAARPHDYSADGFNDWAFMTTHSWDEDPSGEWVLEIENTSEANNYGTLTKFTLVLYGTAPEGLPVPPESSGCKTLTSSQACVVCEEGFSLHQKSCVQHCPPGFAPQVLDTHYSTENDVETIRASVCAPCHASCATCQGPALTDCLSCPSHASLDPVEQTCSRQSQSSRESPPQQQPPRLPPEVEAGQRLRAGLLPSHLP
zVAD death inh: inhibitors of zVAD-triggered necroptosis, primary screen, L929 cells. L929 zVAD necroptosis rescue, ATP luminescence, 24 h; with zVAD 60 µM. viability rescue, % at 10 µM. actives 0.38% (n = 220,000). AID 1377, 2008;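 active = activation, scaled between plate controls, above about 75%, limit read from the data; inactive = activation under that limit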
Autophagy HCS: autophagy modulators in MEF cells, primary screen, imaging, high-content, MEF GFP-LC3; calls only at 10 µM (by protocol); MEF GFP-LC3 puncta imaging; test concentration mostly 10 µM; AID 463193, 2010; actives 0.98% (n = 190,000);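 active = percentage of spot-positive cells more than 3 SD above its plate mean, without a fluorescence outlier flag or 80% toxicity; inconclusive = no clear call, values can overlap the other calls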
Dynein transport: inhibitors of GR-EGFP nuclear translocation, primary screen, dynein cargo transport inhibitor project, imaging, high-content, 3617.4 mouse cells | test concentration mostly 20 µM; stimulated with dexamethasone, 1 µM; active compounds read low | z-score, hits read low | actives 0.47% (n = 220,000);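 active = plate z-score of nuclear minus cytoplasmic receptor signal below a set negative limit, without overly bright fluorescence or cell loss, cut at about -3.5 in these data, passing the limit was not always enough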;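 also: z-score of nuclear minus cytoplasmic ring GR-EGFP intensity difference per well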
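medium = tetracycline-free induction medium containing charcoal-stripped FBS | also added = 1.0 µM final dexamethasone stimulus | schedule = 48 h induction, 1 h compound, 30 min dex at 37 °C | technique = fixed, Hoechst-stained cells imaged at 10x for EGFP | measure = GR-EGFP nuclear translocation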
Numbers stand for hits. Most compounds without a hit are left out; they make up all but 1.8% or so of the library.

Screening CO/N=C/C(=N\Nc1ccc(C)cc1)C(=O)c1ccc(OC)cc1 returned HSV replic up inactive, TNF death inh inactive, Furin inhibitor inactive, zVAD death inh inactive, Autophagy HCS active and Dynein transport inactive.
For O=[N+]([O-])c1ccc(Sc2cccc3cccnc23)c([N+](=O)[O-])c1 the results were HSV replic up inactive, TNF death inh inactive, Furin inhibitor inactive, zVAD death inh inactive, Autophagy HCS active and Dynein transport inactive.
Screening Cc1ccnc(SCc2cc(=O)c(OC(=O)c3ccco3)co2)n1 returned HSV replic up inactive, TNF death inh inactive, Furin inhibitor inactive, zVAD death inh inactive, Autophagy HCS inactive and Dynein transport inactive.
COc1cc(C(=O)Nc2ccc(-c3nnc(-c4ccco4)o3)cc2)cc(OC)c1OC was read as HSV replic up inactive, TNF death inh inactive, Furin inhibitor 30, zVAD death inh inactive, Autophagy HCS inactive and Dynein transport inactive.
`O=C(CCCN1C(=O)c2cccc3cccc(c23)C1=O)NC1CCS(=O)(=O)C1` (stereo not given) gave HSV replic up inactive, TNF death inh inactive, Furin inhibitor inactive, zVAD death inh inactive, Autophagy HCS inactive and Dynein transport inactive.
Screening Cc1c(NC(=O)c2cc3c(s2)-c2ccccc2OC3)cccc1[N+](=O)[O-] returned HSV replic up inactive, TNF death inh inactive, Furin inhibitor inactive, Autophagy HCS active and Dynein transport inactive.
O=C(CCl)Nc1cn(-c2ccccc2)nc1-c1ccccc1 was read as HSV replic up inactive, TNF death inh inactive, Furin inhibitor inactive, zVAD death inh inactive, Autophagy HCS inactive and Dynein transport inactive.
Screening CC(C)C(c1nnnn1Cc1cccs1)N1CCN(C(=O)c2ccco2)CC1 (stereo not given) returned HSV replic up inactive, TNF death inh inactive, Furin inhibitor inactive, zVAD death inh inactive, Autophagy HCS inactive and Dynein transport inactive.
C/C(CCc1ccccc1)=N\NC(=O)C(=O)Nc1cccc(Cl)c1 was read as HSV replic up inactive, TNF death inh inactive, Furin inhibitor inactive, zVAD death inh inactive, Autophagy HCS inactive and Dynein transport inactive.
CC(C)(C)n1cnc2cc(NS(=O)(=O)c3ccccc3)ccc21 was read as HSV replic up inactive, TNF death inh inactive, Furin inhibitor inactive, zVAD death inh inactive, Autophagy HCS inactive and Dynein transport inactive.
CCO[C@H]1OC(C(=O)NCc2ccccc2)=C[C@@H](c2ccccc2)[C@@H]1CCCO was read as HSV replic up inactive, TNF death inh inactive, Furin inhibitor inactive, zVAD death inh inactive, Autophagy HCS inactive and Dynein transport inactive.
O=c1c2ccc([N+](=O)[O-])cc2ncn1CCOc1ccc(Cl)cc1 was read as HSV replic up inactive, TNF death inh inactive, Furin inhibitor inactive, zVAD death inh inactive, Autophagy HCS inactive and Dynein transport inactive.
`C=CCn1c(SCC(=O)NC23CC4CC(CC(C4)C2)C3)nc2cc(C(=O)O)ccc2c1=O` gave HSV replic up inactive, TNF death inh inactive, Furin inhibitor inactive, zVAD death inh inactive, Autophagy HCS inactive and Dynein transport inactive.
COC(=O)c1ccc(CSc2nc(-c3ccc(OC)cc3)nc3c2c(=O)n(C)c(=O)n3C)o1 was read as TNF death inh inactive, Furin inhibitor inactive, zVAD death inh inactive, Autophagy HCS active and Dynein transport inactive.
For NNc1nc2c(-c3ccc(Cl)cc3)nnn2c2ccccc12 the results were HSV replic up inconclusive, TNF death inh inactive, Furin inhibitor inactive, zVAD death inh inactive, Autophagy HCS active and Dynein transport inactive.
NC(=O)c1ccsc1NC(=O)CSc1nnc(Nc2ccccc2)s1 was read as HSV replic up inactive, TNF death inh inactive, Furin inhibitor inactive, zVAD death inh inactive, Autophagy HCS inactive and Dynein transport inactive.
Screening CCOc1nc(NC(=O)NC(=O)c2ccccc2)nc(-c2ccccc2)n1 returned HSV replic up inactive, TNF death inh inactive, Furin inhibitor inactive, zVAD death inh inactive, Autophagy HCS active and Dynein transport inactive.
N#C/C(=C/c1ccc(N2CCOCC2)o1)c1ccc(Br)cc1 was read as HSV replic up inactive, TNF death inh inactive, Furin inhibitor inactive, zVAD death inh inactive, Autophagy HCS active and Dynein transport inactive.
`COc1ccc(O[C@H]2C=C[C@@H](c3ccccc3)O[C@@H]2CO/N=C(\C)CCN2CCCCc3nc(C)c(C)cc32)cc1` gave TNF death inh inactive, Furin inhibitor inactive, zVAD death inh inactive, Autophagy HCS active and Dynein transport inactive.
`COc1ccccc1NC(=O)c1oc2ccccc2c1NC(=O)c1cc(OC)c(OC)c(OC)c1` gave TNF death inh inactive, Furin inhibitor inactive, zVAD death inh inactive, Autophagy HCS active and Dynein transport inactive.
CCc1ccc2c(c1)cc(CN(C(=S)Nc1ccc(Cl)cc1)C1CC1)c1nnnn12 was read as HSV replic up inactive, TNF death inh inactive, Furin inhibitor inactive, zVAD death inh inactive and Autophagy HCS active.
CCN(CC)c1ccc2cc(C(=O)Nc3ccccn3)c(=O)oc2c1 was read as HSV replic up inconclusive, TNF death inh inactive, Furin inhibitor inactive, zVAD death inh inactive, Autophagy HCS inactive and Dynein transport inactive.
For O=C(NCc1ccco1)/C(=C\c1cccnc1)NC(=O)c1ccccc1F the results were HSV replic up inactive, TNF death inh inactive, Furin inhibitor inactive, zVAD death inh inactive, Autophagy HCS inactive and Dynein transport inactive.
Screening CCN(CC)S(=O)(=O)c1ccc2oc(C(=O)NCC3COc4ccccc4O3)c(C)c2c1 (stereo not given) returned HSV replic up inactive, TNF death inh inactive, Furin inhibitor inactive, zVAD death inh inactive, Autophagy HCS active and Dynein transport inactive.
`Cc1cc(C(=O)NC2Cc3ccccc3C2)c(C)o1` gave HSV replic up inactive, TNF death inh inactive, Furin inhibitor inactive, zVAD death inh inactive and Dynein transport inactive.
NNC(=O)c1oc2nc(-c3ccco3)cc(-c3ccco3)c2c1N was read as HSV replic up inconclusive, TNF death inh inactive, Furin inhibitor 25.0, zVAD death inh inactive and Dynein transport inactive.
For Cc1ccc(Cn2c(=N)n(CC(O)COc3ccccc3)c3ccccc32)cc1 (stereo not given) the results were HSV replic up inactive, TNF death inh inactive, Furin inhibitor inactive, zVAD death inh inactive, Autophagy HCS active and Dynein transport inactive.
COc1ccc(N2C(=O)CC(NCc3ccc(F)cc3)C2=O)cc1 (stereo not given) was read as HSV replic up inactive, TNF death inh inactive, Furin inhibitor inactive, zVAD death inh inactive, Autophagy HCS active and Dynein transport inactive.

Screening data: PubChem BioAssay, several laboratories
